The source of these data is PubChem BioAssay.

Experiment [1] can be described thus: S. cerevisiae growth inhibition in permissive medium (OD615), pilot counter-assay for S. cerevisiae lifespan shortening project, permissive growth control (AID 705;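 active means growth inhibition above 25% in both replicates, a cutoff set 3 SD above the mean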). To be noted: OD615, 24 h, at 10 µM, active compounds read high. An outline of the steps:
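Test system: Saccharomyces cerevisiae strain carrying genetically modified DeaD replicative-lifespan system; buffer or medium: SC raffinose/galactose permissive medium; dosing: one dose 10 µM, DMSO 0.25% final; times: 24 h exposure, 30 °C; measured by: OD at 615 nm; read-out basis: growth inhibition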

Experiment [2] in a line: S. cerevisiae growth inhibition in restrictive medium, OD615, pilot screen, restrictive growth control, yeast lifespan reduction project (AID 706;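 active means growth inhibition above a set limit, 3 SD over mean compound inhibition, in both replicates, cut at about 43% in these data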;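 further: modified DeaD lifespan yeast strain shifted to restrictive glucose medium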). The note with it: OD615, 48 h, at 10 µM, active compounds read high. The method in brief:
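material = engineered S. cerevisiae DeaD strain | buffer or medium = glucose-based CSMM-D restrictive medium | dosing = one concentration, 10 µM final, 0.25% DMSO | schedule = 4 h pre-growth plus 48 h compound exposure, 30 °C | detection = OD615 absorbance reading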

Experiment [3] can be described thus: doxorubicin toxicity protection in MRP-1 cells – H69AR cells, CellTiter-Glo, duplicate, MRP-1 activator project, pilot screen (AID 807;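 active means viability increase at or above a cutoff of the median across tested compounds plus 3 SD, cut at about 8.5% in these data, passing the limit was not always enough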;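 further: compound pretreatment 18-22 h then 72 h combined with doxorubicin; 0% = doxorubicin alone and 100% = vehicle without doxorubicin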). The note with it: H69AR viability with doxorubicin, CellTiter-Glo luminescence; at 10 µM; active compounds read high. Background: Cellular ATP, detected with luciferase, serves as a proxy for viable cell number.
A short description of experiment [4]: viability of HCT116 without oncogenic beta-catenin – human colon tumor cells, pilot screen (AID 823).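 Further: 0% = wells killed by 20 µM Hyamine and 100% = untreated DMSO cell wells.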 To be noted: HCT116 beta-catenin knockout viability, CellTiter-Glo, 60 h; at 10 µM; active compounds read low.
Experiment [5] is described as follows: RAM pathway blockade in budding yeast – dse1pr::URA3 reporter, 5-FOA selection, pilot screen (AID 869;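 active means inhibition over a set limit, the all-compound mean plus 3 SD, in both replicate runs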;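 further: 0% = DMSO wells with no growth and 100% = 10 µM 1-NA-PP1 with full growth; RAM network block rescues cells from 5-FOA so hits raise OD615 growth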). To be noted: S. cerevisiae dse1pr::URA3 5-FOA growth, OD615, 2 d; at 10 µM; active compounds read high; strain carries analog-sensitive mutant Cbk1 kinase.
A short description of experiment [6]: RAM signaling pathway blockade in yeast – S. cerevisiae, Pdr1DBD-CYC8 efflux-inhibited sensitized strain, primary screen (AID 1298;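 active means RAM network inhibition above 8.4% in each of two replicates, 3 SD over the compound average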;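 further: 0% = DMSO untreated cells without growth and 100% = 10 µM 1-NA-PP1 full growth; higher means more yeast growth rescued from 5-FOA killing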). To be noted: S. cerevisiae cbk1-as DSE1-URA3 strain, 5-FOA growth OD615, 2 d; at 50 µM; active compounds read high.

Unmarked numbers belong to inactive results. Results filed as inconclusive are left out. Activity calls are given as the source filed them.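 How the source made its calls, unless noted: active means cell viability at or below a set limit in both duplicate runs, the limit being the all-compound median minus 4 SD (cut at about 23% in these data, passing the limit was not always enough); inconclusive means no clear call, values can overlap the other calls; inactive means the rest.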

The term viability denotes a read-out of living cells in per cent, often relative to untreated cells. A word on the inhibition: it is the change of the read-out against control, counted positive when it falls. For `Cc1cccc(N2CCN(C(=O)c3ccc(NC(=O)C4CCCO4)cc3)CC2C)c1` (stereo not given), the growth inhibition is -10.9% in experiment [1] and 6.01% in experiment [2]. Also, in experiment [3], the viability increase is -2.33%. Also, the viability in experiment [4] is 105%. The inhibition in experiment [5] was 1.11%. In experiment [6], the RAM network inhibition was 4.83%.
As for `O=C(O)CN1C(=O)Nc2ccc(Br)cc2C1c1ccccc1` (stereo not given), the values for the growth inhibition in experiment [1] and in experiment [2] were 0.155% and -8.88%, respectively. In addition, the viability increase in experiment [3] was -2.28%. Besides, in experiment [4], the viability was 93.6%. In addition, the inhibition in experiment [5] was -0.025%. In addition, the RAM network inhibition in experiment [6] is 0.79%.
Take `COc1ccccc1NC1=NCC(=O)N1Cc1ccccc1`: the growth inhibition in experiment [1] was -30.4%; in experiment [2], -3.24%. The viability increase in experiment [3] is -0.5%. Moreover, in experiment [4], the viability is 93.9%. Further, the inhibition in experiment [5] is 3.58%. For the same molecule, in experiment [6], the RAM network inhibition is 4.78%.
As to `CCCc1[nH]nc2c1C(C1CC=CCC1)C(C#N)=C(N)O2` (stereo not given), the growth inhibition in experiment [1] is 4.52%; in experiment [2] it was 6.39%. Further, the viability increase in experiment [3] was -6.94%. Besides, the viability in experiment [4] was 11.9% (active). Moreover, the inhibition in experiment [5] is -0.015%. In addition, the RAM network inhibition in experiment [6] is 1.22%.
Take `c1nc(NCCN2CCOCC2)c2sc3nc(N4CCOCC4)c4c(c3c2n1)CCC4`: the growth inhibition in experiment [1] is -7.6%; in experiment [2], 6.11%. The viability increase in experiment [3] was -6.1%. The viability in experiment [4] was 84.8%. For the same molecule, the inhibition in experiment [5] was 2.26%. The RAM network inhibition in experiment [6] was 8.21%.
As to `CCCn1c(CNC(=O)Cc2ccccc2)nc2ccccc21`, the growth inhibition in experiment [1] was 4.79%; in experiment [2], 4.86%. Also, the viability increase in experiment [3] was -0.37%. Moreover, in experiment [4], the viability is 106%. For the same molecule, the inhibition in experiment [5] was 2.26%. Moreover, the RAM network inhibition in experiment [6] is 2.59%.
In the case of `CCOc1ccc(-n2c(SCC(=O)Nc3ccc4c(c3)OCCO4)nc3c(c2=O)SCC3)cc1`, the growth inhibition is -12.9% in experiment [1] and -5.05% in experiment [2]. In addition, in experiment [3], the viability increase was -2.09%. Besides, the viability in experiment [4] is 84.1%. For the same molecule, in experiment [5], the inhibition is 3.17%. Also, the RAM network inhibition in experiment [6] was 9.35%.
Turning to `COc1ccc(C2C3=C(CC(C)(C)CC3=O)Nc3n[nH]c(C)c32)cc1` (stereo not given), the growth inhibition in experiment [1] is -9.23%; in experiment [2] it was -7.11%. In addition, the viability increase in experiment [3] was -4.1%. Besides, the viability in experiment [4] is 93%. In experiment [5], the inhibition was 1.51%. Besides, the RAM network inhibition in experiment [6] is 3.28%.
As to `CCC1SC2=NC(C)=C(C(=O)OC)C(c3ccc(C(=O)OC)cc3)N2C1=O` (stereo not given), the growth inhibition in experiment [1] is 6.67%; in experiment [2] it was 35.7%. In addition, in experiment [3], the viability increase was 3.25%. Besides, the viability in experiment [4] was 101%. For the same molecule, the inhibition in experiment [5] is 1.47%. Moreover, the RAM network inhibition in experiment [6] is 9.87%.
Turning to `Cc1ccc(CNC(=O)CCS(=O)(=O)c2cccc3nonc23)cc1`, the growth inhibition was 8.16% in experiment [1] and -4.57% in experiment [2]. Besides, the viability increase in experiment [3] was -0.35%. For the same molecule, in experiment [4], the viability was 98.8%. Besides, the inhibition in experiment [5] is 1.71%. Moreover, the RAM network inhibition in experiment [6] was 5.43%.
As to `COc1cc(C2=Nc3c(c(C)nn3-c3ccccc3)P(=O)(N3CCOCC3)O2)cc(OC)c1OC` (stereo not given), the growth inhibition was 12.4% in experiment [1] and 0.78% in experiment [2]. Further, in experiment [3], the viability increase is -2.26%. In experiment [4], the viability is 92%. In addition, the inhibition in experiment [5] is 0.485%. Further, the RAM network inhibition in experiment [6] was 2.86%.
For the molecule `COCCNC(=O)c1cn(C)c(=O)c2cc(OC)c(OC)cc12`, the growth inhibition in experiment [1] is -20.6%; in experiment [2] it was -7.83%. The viability increase in experiment [3] was -1.73%. In addition, in experiment [4], the viability was 95.5%. Further, the inhibition in experiment [5] was 1.6%. The RAM network inhibition in experiment [6] was 7.53%.
For `COc1ccc(NC2=NCC(=O)N2c2ccccc2)c(OC)c1`, the results for the growth inhibition in experiment [1] and in experiment [2] were -19.2% and -5.42%, respectively. Also, in experiment [3], the viability increase was -0.89%. For the same molecule, the viability in experiment [4] is 91.5%. Besides, in experiment [5], the inhibition is 1.15%. The RAM network inhibition in experiment [6] is 5.45%.
In the case of `CCN1CCN(Cc2nc3c(c(=O)n(C)c(=O)n3C)n2C(C)C(C)=O)CC1` (stereo not given), the growth inhibition in experiment [1] was -32.2%; in experiment [2] it was -4.38%. In experiment [3], the viability increase is -1.83%. Further, in experiment [4], the viability was 89.7%. Moreover, the inhibition in experiment [5] was 1.41%. Moreover, in experiment [6], the RAM network inhibition is 4.46%.
Regarding `Nc1ncnc2c1ncn2C1CCC(CO)C(O)C1` (stereo not given), the growth inhibition was 3.96% in experiment [1] and -0.275% in experiment [2]. For the same molecule, in experiment [3], the viability increase was -3.38%. Also, the viability in experiment [4] was 107%. The inhibition in experiment [5] was 1.32%. The RAM network inhibition in experiment [6] is 3.68%.
Turning to `COc1ccc(N2CCN(CCNC(=O)c3ccc(NC(=O)C4CCCO4)cc3)CC2)cc1` (stereo not given), the values for the growth inhibition in experiment [1] and in experiment [2] were -14% and -9.71%, respectively. Besides, the viability increase in experiment [3] was -1.61%. Besides, the viability in experiment [4] is 99.8%. For the same molecule, the inhibition in experiment [5] was 1.68%. For the same molecule, in experiment [6], the RAM network inhibition was 7.42%.
On to `O=C(Cn1nnc(-c2ccccc2NC(=O)c2ccccc2F)n1)NCc1ccco1`, for which the figures for the growth inhibition in experiment [1] and in experiment [2] were -7.91% and -7.09%, respectively. The viability increase in experiment [3] was -6.92%. Also, the viability in experiment [4] was 73.9%. The inhibition in experiment [5] was 1.39%. For the same molecule, the RAM network inhibition in experiment [6] is 4.52%.
As for `Cc1c(C(=O)NCC2COc3ccccc3O2)oc2ccc(S(=O)(=O)N3CCOCC3)cc12` (stereo not given), the figures for the growth inhibition in experiment [1] and in experiment [2] were -22% and -8.28%, respectively. Besides, the viability increase in experiment [3] was -2.13%. In experiment [4], the viability is 42.2%. In experiment [5], the inhibition was 3.01%. Moreover, the RAM network inhibition in experiment [6] is 6.17%.
As for `C=CCn1c(=O)[nH]c2cc(C(=O)N3CCN(c4cccc(Cl)c4)CC3)ccc2c1=O`, the growth inhibition in experiment [1] was -16.5%; in experiment [2] it was -12.3%. Also, in experiment [3], the viability increase is -6.95%. The viability in experiment [4] is 79.3%. The inhibition in experiment [5] is 3.33%. The RAM network inhibition in experiment [6] is 3.07%.
Take `C=C(C)Cn1c(CCCNC(=O)CCC)nc2ccccc21`: the figures for the growth inhibition in experiment [1] and in experiment [2] were -14.9% and 7.12%, respectively. Besides, in experiment [3], the viability increase is -0.37%. In addition, the viability in experiment [4] is 94.7%. For the same molecule, the inhibition in experiment [5] was -0.295%. The RAM network inhibition in experiment [6] is 1.57%.
